RGS4 act = RGS4 potentiators or activators, primary screen, cell-based, HEK293 M3R inducible RGS4, calcium flux. carbachol calcium flux Fluo4; active compounds read low. B-score at 10 µM. 310,000 tested, 0.92% active;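 active = B-score of the integrated calcium signal more than 4 SD below the library mean, with starting fluorescence not abnormally high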;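 note: negative B-score means reduced calcium response which marks RGS4 activation or potentiation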
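System: HEK293 FlpIn-TREx cells, stable M3R, doxycycline-inducible RGS4. Timing: overnight RGS4 induction, 30 min dye load 37 °C, 20 min compound RT. Also added: carbachol, ECmax concentration. Measured by: Fluo4 fluorescence kinetic imaging of calcium. Evaluation: integrated calcium ratio converted to B score.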
MrgX1 ag = agonists of human MrgX1 receptor, primary screen, HEK293 cells, Fluo-4 calcium flux. Mas-related G-protein coupled receptor member X1 (Homo sapiens), Q96LB2. Fluo-4 calcium fluorescence, agonist mode; active compounds read high. B-score at 10 µM. 310,000 tested, 0.44% active. AID 588627, 2011;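 active = calcium response B-score plate-corrected fluorescence ratio at least 3 library SD, with starting fluorescence B-score inside 5 SD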
Target sequence (Q96LB2 whole entry, looked up): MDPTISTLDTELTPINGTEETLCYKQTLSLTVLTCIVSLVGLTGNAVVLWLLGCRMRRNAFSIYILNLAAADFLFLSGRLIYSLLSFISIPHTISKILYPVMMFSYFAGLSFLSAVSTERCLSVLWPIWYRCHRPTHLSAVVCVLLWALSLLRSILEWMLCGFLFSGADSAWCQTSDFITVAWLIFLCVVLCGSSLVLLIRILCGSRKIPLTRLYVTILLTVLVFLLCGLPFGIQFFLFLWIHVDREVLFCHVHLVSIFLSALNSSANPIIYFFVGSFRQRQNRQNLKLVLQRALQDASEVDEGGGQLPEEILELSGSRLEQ
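System: HEK293 cells stably expressing human MrgX1 receptor; Dosing: test compound in the initial addition of three; Schedule: overnight plating, then 30 min 37 °C plus 30 min room-temperature dye loading; Detection: kinetic calcium dye fluorescence, Fluo-4 NW; Controls: per-plate positive and negative controls for Z′ factor.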
MrgX1 allo act = positive allosteric modulators of MrgX1, primary screen, HEK293 cells, Fluo-4 calcium flux; Mas-related G-protein coupled receptor member X1 (Homo sapiens), Q96LB2; FDSS; active compounds read high; B-score at 10 µM; 310,000 tested, 0.63% active; AID 588675, 2011;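 active = plate-corrected calcium response at least 3 library SD above typical, normal starting fluorescence, not activating the receptor alone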;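 note: compound read alongside a low EC10 to EC30 dose of BAM8-22 agonist; peak minus trough fluorescence over baseline measured at the second addition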
RGS4 inh = RGS4 inhibitors, primary screen, cell-based, HEK293 M3R inducible RGS4, calcium flux | Regulator of G-protein signaling 4 (Homo sapiens), P49798 | Fluo-4 calcium flux; active compounds read high; triggered by carbachol at its EC20 | B-score at 10 µM | 310,000 tested, 0.45% active;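 active = B-score, a plate-corrected calcium signal, over three deviations above library mean, with baseline fluorescence within five deviations of library mean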;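 note: RGS4 expression induced by doxycycline in cells with stable M3 receptor; B-score is computed from the integrated fluorescence ratio over baseline after carbachol; higher B-score means a larger calcium signal and so more RGS4 inhibition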
Target sequence (P49798 whole entry, looked up): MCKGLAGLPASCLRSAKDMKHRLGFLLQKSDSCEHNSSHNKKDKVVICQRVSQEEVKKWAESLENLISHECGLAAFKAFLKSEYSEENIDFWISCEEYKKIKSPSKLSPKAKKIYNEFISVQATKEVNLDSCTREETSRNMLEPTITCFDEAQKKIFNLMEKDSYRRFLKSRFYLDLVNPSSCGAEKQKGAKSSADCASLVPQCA
MrgX1 antag = antagonists of human MrgX1 receptor, primary screen, HEK293 cells, Fluo-4 calcium flux; Mas-related G-protein coupled receptor member X1 (Homo sapiens), Q96LB2; BAM8-22 antagonism; active compounds read low; B-score at 10 µM; 310,000 tested, 1.3% active;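 active = calcium-response B-score plate-corrected more than 3 library SD below zero, starting fluorescence within 5 deviations, no agonist response on first addition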;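 note: peak minus trough fluorescence over baseline after final BAM8-22 challenge near maximal dose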
RGS4 act valid = reduced carbachol calcium response, RGS4-induced M3R cells, confirmation, RGS4 activator project, cell-based, HEK293 M3R/RGS4 inducible, calcium flux, duplicate; shares compounds with RGS4 act; carbachol calcium flux Fluo4; inhibition, % at 10 µM; 1,100 tested, 89% active;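 active = inhibition above 3 SD of the buffer control wells, cut at about 41% in these data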;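 note: signal is the integrated peak-minus-minimum Fluo4 fluorescence over baseline ratio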
M3R Ca counter = activity in cells without induced RGS4 expression; shares compounds with RGS4 act; HEK293 M3R non-induced RGS4, Fluo4 calcium flux; after carbachol challenge at its EC90; inhibition, % at 10 µM; 1,100 tested, 82% active; AID 602283;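 active = inhibition exceeding 3 SD of buffer-only control wells, cut at about 26% in these data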;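 note: percent drop in integrated peak-minus-baseline over baseline Fluo4 ratio after carbachol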
A number is an active result; . = inactive; / = not tested or not shown. Only some compounds are listed: those with a hit (about 3.5% of all), similar ones and a draw of the others.

SMILES	RGS4 act	MrgX1 ag	MrgX1 allo act	RGS4 inh	MrgX1 antag	RGS4 act valid	M3R Ca counter
CCOc1ccc(S(=O)(=O)NC(C)(C)C)cc1-c1nc2c(C(C)(C)C)nn(C)c2c(=O)[nH]1	-10	.	.	.	.	76	46
CC(C)CCN(C(=O)Cc1ccc(Cl)c(Cl)c1)c1c(N)n(Cc2ccccc2)c(=O)[nH]c1=O	.	.	.	.	.	/	/
COc1ccc(-c2cc(-c3nnc(COC(=O)c4ccc(O)cc4)o3)c3ccccc3n2)cc1OC	-7.7	.	.	.	.	62	.
CCCN1CCN(c2nc(-c3cccs3)nc3ccccc23)CC1	.	.	.	.	.	/	/
CCOc1ccccc1NC(=O)C1C2CCC3C(CCC21)C3(Cl)Cl (stereo not given)	-7.9	.	.	.	.	.	.
Cc1ccc(C)c(NC(=S)N2CCCCCC2)c1	/	.	.	/	.	/	/
Cc1nc2ccc(NC(=O)c3cccc(S(=O)(=O)N4CC(C)OC(C)C4)c3)cc2s1 (stereo not given)	.	.	.	.	.	/	/
COc1cc(C2C(C#N)=C(N)N(c3cccnc3)C3=C2C(=O)CC(C)(C)C3)ccc1O (stereo not given)	.	.	.	.	.	/	/
Cc1ccc(CNC(=O)CSc2nc3c(sc4ccccc43)c(=O)n2CCCN2CCCC2)cc1	-11	.	.	.	.	94.0	96.8
COCCOC(=O)c1c(C)oc2ccc(OC(=O)c3c(OC)cccc3OC)cc12	-7.7	.	.	.	.	93	57
NS(=O)(=O)c1cccc(NC(=O)CN2CCC(Cc3ccccc3)CC2)c1	.	.	.	.	.	/	/
OC(Cc1nc2ccccc2[nH]1)c1ccccc1Cl (stereo not given)	-8.2	.	.	.	.	.	.
O=c1[nH]c2ccccc2cc1CN(Cc1cccnc1)S(=O)(=O)c1ccc(Cl)cc1	-7.8	.	7.3	.	.	73	30
COc1cccc(CC(=O)OC(C)C(=O)Nc2ncc(Cl)cc2Cl)c1 (stereo not given)	.	.	.	.	.	/	/
N/C(=C\C(=O)c1cc(Cl)ccc1O)C(Cl)(Cl)Cl	.	.	.	.	.	/	/
CCOc1ccc(NC(=O)CN(C)C(=O)c2cc3c(s2)CCCCC3)cc1OCC	.	.	.	.	.	/	/
CC1(C)NC(=O)N(CC(O)CN(c2ccccc2)S(=O)(=O)c2ccc([N+](=O)[O-])cc2)C1=O (stereo not given)	.	.	.	.	.	/	/
CCOC(=O)c1cnc2ccccc2c1NCc1ccco1	-9.7	.	.	.	.	94	92
CC(=O)N1CCC(C(=O)N2CCN(S(=O)(=O)c3ccc(Cl)s3)CC2)CC1	.	.	.	.	.	/	/
COc1ccc(CNc2oc(COc3ccccc3)nc2C#N)cc1	.	.	.	.	.	/	/
O=S(=O)(c1ccccc1)c1cnc(-c2ccccc2)nc1N1CCCC1	.	.	.	.	.	/	/
CCN(CC)c1nc2c(c(=O)[nH]c(=O)n2C)n1CCOc1ccccc1	.	.	.	.	.	/	/
CCN(CC)S(=O)(=O)c1ccc(OC)c(NC(=O)C2CC(=O)N(c3ccc(C)cc3)C2)c1 (stereo not given)	.	.	.	.	.	/	/
CCOc1ccc(N2C(=O)CC(Cc3ccccc3OC)C2=O)cc1 (stereo not given)	.	.	.	.	.	/	/
CCCCCCCCOC(=O)C1=C(C)Nc2nnnn2C1c1cccs1 (stereo not given)	-11	.	.	.	.	90	75
SMILES	RGS4 act	MrgX1 ag	MrgX1 allo act	RGS4 inh	MrgX1 antag	RGS4 act valid	M3R Ca counter
CC(NC(=O)CCC(=O)N1CCCCCC1)c1ccccc1 (stereo not given)	.	.	.	.	.	/	/
OCCNc1ncnc2c1c(-c1ccccc1)c(-c1ccccc1)n2Cc1ccco1	.	.	.	.	.	/	/
Cc1cc(NCc2ccccn2)n2ncc(-c3ccccc3)c2n1	-7.8	.	.	.	.	90	43
CCOC(=O)c1cc(-c2ccccc2)nc2nc(N(CC)CC)sc12	-9	.	.	.	.	88	76
CN(Cc1ccc(F)cc1)C(=O)c1cccc(S(=O)(=O)N2CCN(c3ccc(F)cc3)CC2)c1	-7.6	.	.	.	.	40	84
Cc1ccccc1N1CCN(CCCN2C(=O)CC(=C(c3ccccc3)c3ccccc3)C2=O)CC1	-8.4	.	.	.	.	90	43
Cc1cc(=O)n2c3ccccc3n(CC(O)CN3CCN(Cc4ccccc4)CC3)c2c1C#N (stereo not given)	-10	.	.	.	.	74	43
COc1cc(-c2cc(=O)c3c(O)c(OC)c(OC)cc3o2)cc(OC)c1O	-8.28	.	.	.	.	.	.
Cc1ccc(Sc2c(C#N)c(-c3ccccc3)nn2C)cc1	-8	.	.	.	.	74	36
N#Cc1ccccc1Sc1ccccc1C(=O)NCC(c1ccco1)N1CCCC1 (stereo not given)	-7.9	.	.	.	.	65	29
Cc1ccc(-n2nc3c(=O)n(CC(=O)NCc4ccccc4Cl)nc(C)c3c2C)cc1	.	.	.	.	.	/	/
CCN1CCN(Cc2cccc(Oc3ccc(Cl)cc3)c2)CC1	-9.4	.	.	.	.	92	61
CCOC1=C/C(=C/c2c(N)n3nc(-c4ccccc4)sc3nc2=O)C=CC1=O	-12	/	/	.	/	65	33
Cc1nccn1CC(O)Cn1c2ccccc2c2ccccc21 (stereo not given)	-7.7	.	.	.	.	86	29
Cc1nc2ccc(Br)cc2c2c1CC(CBr)O2 (stereo not given)	-8.1	.	.	.	.	64	84
O=C(Nc1ccc([N+](=O)[O-])cc1)c1cccc(S(=O)(=O)Nc2ccccn2)c1	.	.	.	.	.	/	/
O=C(NCCN1CCOCC1)N1c2ccccc2Sc2ccccc21	-11	.	.	.	.	83	54
CC(Cc1cccs1)NC(=S)Nc1ccc(Cl)cc1 (stereo not given)	-8	.	.	.	.	48	84
COc1ccc(N(C)S(=O)(=O)c2c(C)[nH]c(=O)[nH]c2=O)cc1	-8.1	.	.	.	.	.	.
CC(C)Nc1nc(NC(C)C)nc(N(C#N)CCOc2ccc(Cl)cc2Cl)n1	-7.8	.	.	.	.	63	84

From PubChem
